Test results taken from ChEMBL document CHEMBL1833887, “Synthesis and evaluation of 7-substituted 4-aminoquinoline analogues for antimalarial activity” (J Med Chem, 2011).
Values after ≈ are worked out from the molar mass of the structure shown.

Columns and labels:
[1] = Solubility of the compound at pH 7.4 after 18 hrs by UV spectroscopic analysis; type: physicochemical; conditions: buffer
Procedure, shortened: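 Kinetic solubility. A 10 mM stock is diluted 1:100 into PBS pH 7.4 and incubated 18 h at room temperature, then filtered; the filtrate is mixed 1:1 with 1-propanol. UV spectrum (250–500 nm) compared by AUC with a 1-propanol/PBS reference. Single experiment in triplicate.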

[2] = Permeability of the compound at pH 7.4 after 30 mins by PAMPA; type: ADME; conditions: read-out: permeability
Procedure, shortened: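 PAMPA at pH 7.4. A 10 mM DMSO stock is diluted into system solution buffer; its UV spectrum serves as reference. Membrane painted with GIT lipid, acceptor chamber holds acceptor solution buffer. Sandwich stirred for 30 min, aqueous boundary layer set to 40. Donor and acceptor UV spectra read at 250–500 nm. Permeability coefficient from the AUCs of reference, donor and acceptor. Single experiment in triplicate.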

[3] = Dissociation constant, pKa of the compound; type: physicochemical
Plasmodium falciparum [4] = assay: Antimalarial activity against chloroquine-sensitive Plasmodium falciparum 3D7 infected in human erythrocytes assessed as reduction in parasitemia after 72 hrs by spectrophotometry; type: functional, organism-based; conditions: 3D7, 72 h
Plasmodium falciparum [5] = assay: Antimalarial activity against chloroquine-resistant Plasmodium falciparum K1 infected in human erythrocytes assessed as reduction in parasitemia after 72 hrs by spectrophotometry; type: functional, organism-based; conditions: K1, 72 h
Plasmodium falciparum [6] = assay: Ratio of EC50 for chloroquine-resistant Plasmodium falciparum K1 infected in human erythrocytes to EC50 for chloroquine-sensitive Plasmodium falciparum 3D7 infected in human erythrocytes; type: functional
HepG2 = assay: Cytotoxicity against human HepG2 cells assessed as intracellular ATP level after 72 hrs by Celltiter-Glo luminescent assay; type: cell-based; conditions: HepG2, 72 h
[7] = Ratio of EC50 for human HepG2 cells to EC50 for Plasmodium falciparum 3D7 infected in human erythrocytes
[8] = Ratio of EC50 for human HepG2 cells to EC50 for Plasmodium falciparum K1 infected in human erythrocytes

| SMILES | solubility at 18 h [1] | Papp at 0.5 h [2] | pKa [3] | EC50 (Plasmodium falciparum [4]) | EC50 (Plasmodium falciparum [5]) | Ratio EC50 (Plasmodium falciparum [6]) | EC50 (HepG2) | Ratio EC50 [7] | Ratio EC50 [8] |
| --- | --- | --- | --- | --- | --- | --- | --- | --- | --- |
| COc1cccc(CNCCCNc2ccnc3cc(-c4ccc(C(F)(F)F)cc4)ccc23)c1O | 32 µM (≈ 15.4 µg/mL) | 2370 nm/s | 9.47 | 0.013 µM | 0.024 µM | 1.8 | 2.21 µM | 166.2 | 91 |
| COc1ccc(-c2ccc3c(NCCCNCc4ccc5c(c4)OCO5)ccnc3c2)cc1 | 32 µM (≈ 14.1 µg/mL) | 2370 nm/s | 9.47 | 0.029 µM | 0.026 µM | 0.9 | 5.63 µM | 192.9 | 218.3 |
| c1cc(NCCCNCc2ccc3c(c2)OCO3)c2ccc(Cc3ccc4c(c3)OCO4)cc2n1 | 32 µM (≈ 15 µg/mL) | 2370 nm/s | 9.47 | 0.026 µM | 0.027 µM | 1 | 4.79 µM | 185 | 178.8 |
| COc1ccc(-c2ccc3c(NCCCNCc4cc(F)ccc4OC)ccnc3c2)cc1 | 32 µM (≈ 14.3 µg/mL) | 2370 nm/s | 9.47 | 0.096 µM | 0.029 µM | 0.3 | 5.96 µM | 62.1 | 205.5 |
| c1ccc(-c2ccc3c(NCCCNCc4ccc5c(c4)OCO5)ccnc3c2)cc1 | 32 µM (≈ 13.2 µg/mL) | 2370 nm/s | 9.47 | 0.017 µM | 0.029 µM | 1.7 | 4.07 µM | 234 | 138.9 |
| Fc1ccc(-c2ccc3c(NCCCNCc4ccc5c(c4)OCO5)ccnc3c2)cc1 | 32 µM (≈ 13.7 µg/mL) | 2370 nm/s | 9.47 | 0.018 µM | 0.035 µM | 2 | 8.77 µM | 495.4 | 252 |
| COc1ccc(F)cc1CNCCCNc1ccnc2cc(-c3ccccc3)ccc12 | 32 µM (≈ 13.3 µg/mL) | 2370 nm/s | 9.47 | 0.011 µM | 0.045 µM | 4.2 | 2.96 µM | 276.4 | 66.3 |
| c1coc(CNCCCNc2ccnc3cc(Cc4ccc5c(c4)OCO5)ccc23)c1 | 32 µM (≈ 13.3 µg/mL) | 2370 nm/s | 9.47 | 0.019 µM | 0.046 µM | 2.4 | 6.5 µM | 340.2 | 142.2 |
| COc1cccc(CNCCCNc2ccnc3cc(Cc4ccc5c(c4)OCO5)ccc23)c1O | 32 µM (≈ 15.1 µg/mL) | 2370 nm/s | 9.47 | 0.008 µM | 0.05 µM | 6 | 1.14 µM | 135.4 | 22.7 |
| Fc1ccc(-c2ccc3c(NCCCNCc4ccco4)ccnc3c2)cc1 | 32 µM (≈ 12 µg/mL) | 2370 nm/s | 9.47 | 0.032 µM | 0.069 µM | 2.1 | 7.76 µM | 240.4 | 113.2 |
| COc1ccc(-c2ccc3c(NCCCNCc4cccc(OC)c4O)ccnc3c2)cc1 | 32 µM (≈ 14.2 µg/mL) | 2370 nm/s | 9.47 | 0.013 µM | 0.078 µM | 6 | 1.6 µM | 122.9 | 20.6 |
| COc1ccc(F)cc1CNCCCNc1ccnc2cc(-c3ccc(C(F)(F)F)cc3)ccc12 | 32 µM (≈ 15.5 µg/mL) | 2370 nm/s | 9.47 | 0.054 µM | 0.089 µM | 1.7 | 5.19 µM | 96.8 | 58.4 |
| COc1ccc(F)cc1CNCCCNc1ccnc2cc(-c3ccc(F)cc3)ccc12 | 32 µM (≈ 13.9 µg/mL) | 2370 nm/s | 9.47 | 0.018 µM | 0.097 µM | 5.5 | 0.77 µM | 44 | 7.9 |
| FC(F)(F)c1ccc(-c2ccc3c(NCCCNCc4ccc5c(c4)OCO5)ccnc3c2)cc1 | 32 µM (≈ 15.3 µg/mL) | 2370 nm/s | 9.47 | 0.025 µM | 0.098 µM | 3.9 | 1.89 µM | 74.5 | 19.2 |
| c1ccc(-c2ccc3c(NCCCNCc4ccco4)ccnc3c2)cc1 | 32 µM (≈ 11.4 µg/mL) | 2370 nm/s | 9.47 | 0.02 µM | 0.128 µM | 6.3 | 5.92 µM | 291.6 | 46.4 |
| COc1cccc(CNCCCNc2ccnc3cc(-c4cc(C(F)(F)F)cc(C(F)(F)F)c4)ccc23)c1O | 32 µM (≈ 17.6 µg/mL) | 2370 nm/s | 9.47 | 0.029 µM | 0.209 µM | 7.2 | 0.94 µM | 32.4 | 4.5 |
| FC(F)(F)c1ccc(-c2ccc3c(NCCCNCc4ccco4)ccnc3c2)cc1 | 32 µM (≈ 13.6 µg/mL) | 2370 nm/s | 9.47 | 0.02 µM | 0.223 µM | 11 | 3.47 µM | 171 | 15.5 |
| CC(C)(C)c1ccc(-c2ccc3c(NCCCNCc4ccco4)ccnc3c2)cc1 | 32 µM (≈ 13.2 µg/mL) | 2370 nm/s | 9.47 | 0.704 µM | 0.325 µM | 0.5 | 3.15 µM | 4.5 | 9.7 |
| COc1cccc(CNCCCNc2ccnc3cc(-c4ccc(C(C)(C)C)cc4)ccc23)c1O | 32 µM (≈ 15 µg/mL) | 2370 nm/s | 9.47 | 0.251 µM | 0.418 µM | 1.7 | 0.69 µM | 2.8 | 1.7 |
| CC(C)(C)c1ccc(-c2ccc3c(NCCCNCc4ccc5c(c4)OCO5)ccnc3c2)cc1 | 32 µM (≈ 15 µg/mL) | 2370 nm/s | 9.47 | 0.223 µM | 0.49 µM | 2.2 | 1.37 µM | 6.2 | 2.8 |
| c1ccc2c(-c3ccc4c(NCCCNCc5ccc6c(c5)OCO6)ccnc4c3)cccc2c1 | 32 µM (≈ 14.8 µg/mL) | 2370 nm/s | 9.47 | 0.598 µM | 0.538 µM | 0.9 | 6.57 µM | 11 | 12.2 |
| FC(F)(F)c1cc(-c2ccc3c(NCCCNCc4ccc5c(c4)OCO5)ccnc3c2)cc(C(F)(F)F)c1 | 32 µM (≈ 17.5 µg/mL) | 2370 nm/s | 9.47 | 0.284 µM | 0.604 µM | 2.1 | 1.16 µM | 4.1 | 1.9 |
| COc1ccc(F)cc1CNCCCNc1ccnc2cc(-c3cc(C(F)(F)F)cc(C(F)(F)F)c3)ccc12 | 32 µM (≈ 17.6 µg/mL) | 2370 nm/s | 9.47 | 0.092 µM | 0.812 µM | 8.8 | 0.87 µM | 9.4 | 1.1 |
| COc1cccc(CNCCCNc2ccnc3cc(-c4ccc(F)cc4)ccc23)c1O | 32 µM (≈ 13.8 µg/mL) | 2370 nm/s | 9.47 | 0.009 µM | 0.854 µM | 92.8 | 6.84 µM | 742.9 | 8 |
| FC(F)(F)c1cc(-c2ccc3c(NCCCNCc4ccco4)ccnc3c2)cc(C(F)(F)F)c1 | 32 µM (≈ 15.8 µg/mL) | 2370 nm/s | 9.47 | 0.285 µM | 0.972 µM | 3.4 | 2.41 µM | 8.5 | 2.5 |
| COc1ccc(F)cc1CNCCCNc1ccnc2cc(-c3cccc4ccccc34)ccc12 | 32 µM (≈ 14.9 µg/mL) | 2370 nm/s | 9.47 | 1.15 µM | 1.03 µM | 0.9 | 16 µM | 13.9 | 15.5 |
| COc1cccc(CNCCCNc2ccnc3cc(-c4cccc5ccccc45)ccc23)c1O | 32 µM (≈ 14.8 µg/mL) | 2370 nm/s | 9.47 | 0.033 µM | 1.12 µM | 33.9 | 2.52 µM | 76.3 | 2.3 |
| c1coc(CNCCCNc2ccnc3cc(-c4cccc5ccccc45)ccc23)c1 | 32 µM (≈ 13 µg/mL) | 2370 nm/s | 9.47 | 0.031 µM | 1.29 µM | 41.2 | 5.6 µM | 178.2 | 4.3 |
